Holding throughout (format): functional
Test [1] has as its system Canis familiaris. Briefly: Inhibition of histamine stimulated gastric acid secretion in adult mongrel dogs at dose 5 mg/kg given intravenously. As to conditions: Canis lupus familiaris, Stomach, route intravenous. Put shortly:
(§1)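 Dogs with Heidenhain pouches, 12–18 kg, fasted 18 h. Compound given iv in 3 mL or by gavage in 5 mL of 0.4% methylcellulose/saline, 1 h after infusion start. 30-min collections titrated. Summed 3-h AO against the same dog's control AO gives % inhibition. Usually one dog per compound.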

Test [2] relates to Rattus norvegicus. Briefly: Gastric antisecretory activity in the pylorus-ligated rat and the reduction in acid output was measured after 4 hr by intraperitoneal (ip) administration of 40 mg/kg dose. Put shortly:
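Male Charles River CD rats, 150–200 g, fasted 24 h. Pylorus ligated under Brevital anesthesia. 40 mg/kg given ip in 2.5% Tween 80 at ligation. Stomach contents collected at 4 h and titrated with 0.1 N NaOH to pH 7.0. % inhibition from mean AO, 6 treated vs 8 control rats. Student's t test.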

In test [3] the test system is Canis familiaris. Description: Inhibition of histamine stimulated gastric acid secretion in adult mongrel dogs at dose 8 mg/kg given orally. The note with it: Canis lupus familiaris, Stomach, route oral. Put shortly:
as §1

The structures appear in SMILES notation.

In general, inhibition in vivo refers to how much of the control response was suppressed. A higher inhibition in vivo goes with a response far below the control.

Compound `CC(=O)c1c(C)nc2c(OCc3ccccc3)cccn12` returned an inhibition in vivo at 5 mg/kg in test [1] of 9%. For the same compound, at 40 mg/kg the inhibition in vivo in test [2] was 57%.
Taken in the same sequence, the figures for `COC(=O)Cc1c(C)nc2c(OCc3ccccc3)cccn12` were 16% and 23%.
As for `CCOC(=O)c1c(C)nc2c(OCc3ccccc3)cccn12`, the inhibition in vivo at 40 mg/kg in test [2] is 22%.
The compound `Cc1nc2c(OCc3ccccc3)cccn2c1Br` gave an inhibition in vivo at 5 mg/kg in test [1] of 63%. This compound also gave an inhibition in vivo at 8 mg/kg in test [3] of 0%. Besides, in test [2], testing at 40 mg/kg gave an inhibition in vivo of 26%.
For `Cc1nc2c(O)cccn2c1CC#N`, at 5 mg/kg the inhibition in vivo in test [1] was 0%. Further, in test [2], the inhibition in vivo at 40 mg/kg came out at 0%.
In test [1], `Cc1nc2c(OCc3ccccc3)cccn2c1Cl` had an inhibition in vivo at 5 mg/kg of 37%. The same compound gave an inhibition in vivo at 8 mg/kg in test [3] of 43%. The compound further registered an inhibition in vivo at 40 mg/kg in test [2] of 93%.
`Cc1nc2c(OCc3ccccc3)cccn2c1CS(C)(=O)=O`: the inhibition in vivo at 5 mg/kg in test [1] is 0%. The compound further returned an inhibition in vivo at 40 mg/kg in test [2] of 61%.
Taken in the same sequence, the figures for `N#CCc1c(C(F)(F)F)nc2c(OCc3ccccc3)cccn12` were 0% and 0%.
Taken in the same sequence, the figures for `Cc1nc2c(OCc3ccccc3)cccn2c1CC(=O)O` were 24% and 12%.
`Cc1nc2c(OCc3ccccc3)cccn2c1CC(=S)N(C)C` returned an inhibition in vivo at 5 mg/kg in test [1] of 0%. The same compound came in with an inhibition in vivo at 40 mg/kg in test [2] of 21%.
Regarding `Cc1nc2c(OCc3ccccc3)cccn2c1COC(=O)c1cccnc1`, in test [1], the inhibition in vivo at 5 mg/kg is 88%. In addition, in test [3], the inhibition in vivo at 8 mg/kg stood at 0%. Further, the inhibition in vivo at 40 mg/kg in test [2] stood at 87%.
Take `CNC(=O)Cc1c(C)nc2c(OCc3ccccc3)cccn12`: the inhibition in vivo at 5 mg/kg in test [1] came out at 14%. The same compound showed an inhibition in vivo at 40 mg/kg in test [2] of 24%.
Compound `CCCCC(=O)OCc1c(C)nc2c(OCc3ccccc3)cccn12` showed an inhibition in vivo at 5 mg/kg in test [1] of 96%. This compound also displayed an inhibition in vivo at 8 mg/kg in test [3] of 13%. The compound also had an inhibition in vivo at 40 mg/kg in test [2] of 45%.
`Cc1nc2c(OCc3ccc(S(C)(=O)=O)cc3)cccn2c1CC#N` returned an inhibition in vivo at 40 mg/kg in test [2] of 2%.
In test [1], `Cc1nc2c(OCc3ccccc3)cccn2c1COC(=O)N(C)C` had an inhibition in vivo at 5 mg/kg of 23%. Besides, at 8 mg/kg the inhibition in vivo in test [3] was 49%. For the same compound, in test [2], the inhibition in vivo at 40 mg/kg came to 75%.
For `Cc1nc2c(OCc3ccccc3)cccn2c1C[S+](C)[O-]` (centres undefined), in test [1], the inhibition in vivo at 5 mg/kg amounted to 18%. The compound further gave an inhibition in vivo at 40 mg/kg in test [2] of 0%.
`CSCc1c(C)nc2c(OCc3ccccc3)cccn12` returned an inhibition in vivo at 5 mg/kg in test [1] of 8%. Moreover, the inhibition in vivo at 40 mg/kg in test [2] came out at 29%.
Taken in the same sequence, the figures for `C/N=C(/S)Cc1c(C)nc2c(OCc3ccccc3)cccn12` were 0% and 7%.
`CCSCc1c(C)nc2c(OCc3ccccc3)cccn12` returned an inhibition in vivo at 5 mg/kg in test [1] of 0%. In test [2], 40 mg/kg produced 36% inhibition in vivo.
Taken in the same sequence, the figures for `c1ccc(COc2cccn3c4c(nc23)CCC4)cc1` were 0% and 26%.
For the compound `Cc1nc2c(OCc3ccccc3)cccn2c1CC1=NCCN1`, the inhibition in vivo at 40 mg/kg in test [2] was 69%.
Take `COCc1c(C)nc2c(OCc3ccccc3)cccn12`: in test [1], the inhibition in vivo at 5 mg/kg amounted to 29%. For the same compound, in test [3], the inhibition in vivo at 8 mg/kg was determined as 37%. The inhibition in vivo at 40 mg/kg in test [2] is 99%.
`Cc1nc2c(OCc3ccccc3)cccn2c1CC(=N)N` registered an inhibition in vivo at 5 mg/kg in test [1] of 0%. Moreover, the inhibition in vivo at 40 mg/kg in test [2] stood at 79%.
On to `Cc1nc2c(OCc3ccccc3)cccn2c1C(N)=O`, for which the inhibition in vivo at 5 mg/kg in test [1] worked out at 2%. The compound also had an inhibition in vivo at 40 mg/kg in test [2] of 42%.
`CCOCc1c(C)nc2c(OCc3ccccc3)cccn12` came in with an inhibition in vivo at 5 mg/kg in test [1] of 35%. Further, in test [3], the inhibition in vivo at 8 mg/kg was found to be 0%. In test [2], this compound had an inhibition in vivo at 40 mg/kg of 84%.

For the origin of these results see ChEMBL document CHEMBL1122898, “Antiulcer agents. 1. Gastric antisecretory and cytoprotective properties of substituted imidazo[1,2-a]pyridines” (1985).
